One experiment addresses CF98. It is filed as binding. The note with it: read-out: Kd (CF98).
A further experiment has as its system Citron1. It is filed as cell-based, HeLa. The note with it: read-out: in situ Kd (Citron1); n = 128. In short, it runs like this:
(§1)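 HeLa cells (ATCC CCL-2) express the biosensor from a CMV promoter, untargeted (cytoplasmic/nuclear). Cells are imaged, permeabilized with digitonin, then titrated stepwise with citrate (0.1 to ∼20 mM) in the imaging buffer, allowing at least 250 s per step. The mean response versus citrate gives the in situ calibration curve, from 128 cells or 26 cells; s.e.m. is given.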

The next experiment relates to Citroff1. It is filed as cell-based, HeLa. The settings on record: read-out: in situ Kd (Citroff1); n = 26. Put shortly: as §1
The subject of experiment [1] is citrate concentration in INS-1 cells. As to the kind of experiment: Citrate quantification with Citron1 in INS-1 cells treated with glucose or BTC. It is filed as cell-based, rat. Put shortly: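 INS-1 cells express the direct-response citrate biosensor in the cytosol or in mitochondria and are imaged in Krebs-Ringer buffer, with 20 mM glucose then 2 mM test compound, or test compound without glucose. Concentrations are read from in situ titration curves in digitonin-permeabilized cells (cytosol n = 62, mitochondria n = 34 cells). Each value is the average of triplicates; s.e.m. is given.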

The subject of experiment [2] is citrate concentration in HeLa cells. Description: Imaging of glucose- or drug-induced citrate concentration changes in HeLa cells. In kind it is cell-based.
Experiment [3] has as its system citrate concentration in INS-1 cells. The note with it: stimulatory glucose; cited from earlier work.

SMILES strings stand for the structures. Where a name gives a salt, the structure may show the parent alone.

Turning to `O=C(O)CC(O)(CC(=O)O)C(=O)O` [citrate, citrate (2-hydroxypropane-1,2,3-tricarboxylate)], the Kd (as a rule, the equilibrium constant for the complex coming apart) at CF98 was roughly 9 mM; in the experiment with Citron1 it was 5.7 mM; in the experiment with Citroff1 it was 0.13 mM.

On to `O=C(O)c1cccc(C(=O)O)c1C(=O)O` [BTC, 1,2,3-benzenetricarboxylate], for which the “citrate concentration, following increase” value in experiment [1] (2 mM BTC after glucose addition) is given as roughly 18 mM. Also, the “citrate concentration, pronounced decrease after treatment” value in experiment [1] (2 mM BTC after glucose addition, from ∼25 mM) was roughly 10 mM. The “citrate concentration after treatment” value in experiment [1] (2 mM BTC in the absence of glucose, from ∼3 mM) is “less than 2 mM”.

For the molecule `OC[C@H]1OC(O)[C@H](O)[C@@H](O)[C@@H]1O` (stereo partly drawn) [glucose], the “cytosolic citrate concentration change upon glucose addition” value in experiment [2] (HeLa cells starved 0.5–1 h, 20 mM glucose) was “substantially increased”. Besides, in experiment [2] (HeLa cells starved 0.5–1 h, mitochondria-localized Citron1), the “mitochondrial citrate change upon glucose addition” value is recorded as “initial transient decrease followed by a slower increase”. For the same molecule, the “cytosolic and mitochondrial citrate concentration after treatment” value in experiment [1] (20 mM glucose, Krebs-Ringer buffer) is roughly 25 mM. In addition, the “fold increase in the concentration of citrate” value in experiment [3] was roughly 8 fold.

Regarding `N#C/C(=C\c1cn(-c2ccccc2)c2ccccc12)C(=O)O` [UK-5099, reference compound], in experiment [2] (HeLa mitochondria, 25 μM), the “subsequent change of Citron1 fluorescence” value is “sustained decrease”. The “transient increase of Citron1 fluorescence” value in experiment [2] (HeLa mitochondria, 25 μM, likely DMSO artifact per authors) stood at 20%.

Source of the values: PMC7453566 (ACS Central Science, 2020).
